What was measured:
[1] = target: Sodium-dependent noradrenaline transporter (Homo sapiens, UniProt P23975); experiment: Displacement of [3H]nisoxetine from human recombinant NET expressed in BacMam virus-transduced cells by scintillation proximity assay; assay type: cell-based
Summary of the method: (§1)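 BacMam-transduced membranes in SPA format. SERT: 1 mg/mL beads, 6 μg/mL membranes, 3 nM [3H]citalopram. NET: 2 mg/mL beads, 40 μg/mL membranes, 10 nM [3H]nisoxetine. Incubated overnight at room temperature; pKi from pIC50 by Cheng-Prusoff.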

[2] = target: Sodium-dependent serotonin transporter (Homo sapiens, UniProt P31645); experiment: Displacement of [3H]citalopram from human recombinant SERT expressed in BacMam virus-transduced cells by scintillation proximity assay; assay type: cell-based; summary of the method: as §1
Chain of Sodium-dependent serotonin transporter (P31645 whole entry): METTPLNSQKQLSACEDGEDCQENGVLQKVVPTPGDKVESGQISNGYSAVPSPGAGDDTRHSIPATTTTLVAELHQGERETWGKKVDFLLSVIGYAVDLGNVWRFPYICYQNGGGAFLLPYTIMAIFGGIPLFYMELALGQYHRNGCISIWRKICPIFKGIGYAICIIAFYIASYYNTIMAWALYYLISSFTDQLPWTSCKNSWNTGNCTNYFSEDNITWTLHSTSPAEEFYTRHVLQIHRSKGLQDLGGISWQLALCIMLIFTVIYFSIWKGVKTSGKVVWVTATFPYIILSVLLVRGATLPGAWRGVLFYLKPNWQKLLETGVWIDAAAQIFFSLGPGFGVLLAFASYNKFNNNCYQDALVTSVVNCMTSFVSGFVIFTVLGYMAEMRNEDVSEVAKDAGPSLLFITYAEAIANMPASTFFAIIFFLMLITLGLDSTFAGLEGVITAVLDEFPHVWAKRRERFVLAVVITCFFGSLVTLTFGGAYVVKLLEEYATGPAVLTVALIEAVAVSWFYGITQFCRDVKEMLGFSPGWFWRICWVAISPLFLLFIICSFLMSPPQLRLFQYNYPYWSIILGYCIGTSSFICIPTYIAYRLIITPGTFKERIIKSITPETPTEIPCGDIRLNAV

[3] = target: Sodium-dependent dopamine transporter (Homo sapiens, UniProt Q01959); experiment: Displacement of [3H]WIN-35428 from human recombinant DAT expressed in BacMam virus-transduced cells by scintillation proximity assay; assay type: cell-based
Chain of Sodium-dependent dopamine transporter (Q01959 whole entry): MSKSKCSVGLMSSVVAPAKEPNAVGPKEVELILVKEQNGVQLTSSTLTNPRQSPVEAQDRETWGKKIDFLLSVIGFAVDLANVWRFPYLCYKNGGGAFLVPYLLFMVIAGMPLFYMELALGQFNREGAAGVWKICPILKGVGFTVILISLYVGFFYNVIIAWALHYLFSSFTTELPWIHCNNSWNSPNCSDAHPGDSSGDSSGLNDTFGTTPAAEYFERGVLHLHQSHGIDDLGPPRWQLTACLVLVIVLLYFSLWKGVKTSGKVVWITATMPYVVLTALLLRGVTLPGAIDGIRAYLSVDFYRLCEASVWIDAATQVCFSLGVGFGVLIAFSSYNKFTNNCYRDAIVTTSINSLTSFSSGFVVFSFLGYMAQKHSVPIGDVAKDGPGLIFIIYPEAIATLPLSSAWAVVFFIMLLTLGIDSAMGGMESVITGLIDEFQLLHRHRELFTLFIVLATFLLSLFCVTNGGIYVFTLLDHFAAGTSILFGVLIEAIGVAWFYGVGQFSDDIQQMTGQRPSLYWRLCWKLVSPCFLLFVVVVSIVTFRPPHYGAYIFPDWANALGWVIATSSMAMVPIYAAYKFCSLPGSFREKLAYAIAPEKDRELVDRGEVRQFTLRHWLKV

Cytochrome P450 2D6 = Cytochrome P450 2D6 (Homo sapiens, UniProt P10635); experiment: Inhibition of human […] by fluorescence assay; assay type: ADME
Chain of Cytochrome P450 2D6 (P10635 whole entry): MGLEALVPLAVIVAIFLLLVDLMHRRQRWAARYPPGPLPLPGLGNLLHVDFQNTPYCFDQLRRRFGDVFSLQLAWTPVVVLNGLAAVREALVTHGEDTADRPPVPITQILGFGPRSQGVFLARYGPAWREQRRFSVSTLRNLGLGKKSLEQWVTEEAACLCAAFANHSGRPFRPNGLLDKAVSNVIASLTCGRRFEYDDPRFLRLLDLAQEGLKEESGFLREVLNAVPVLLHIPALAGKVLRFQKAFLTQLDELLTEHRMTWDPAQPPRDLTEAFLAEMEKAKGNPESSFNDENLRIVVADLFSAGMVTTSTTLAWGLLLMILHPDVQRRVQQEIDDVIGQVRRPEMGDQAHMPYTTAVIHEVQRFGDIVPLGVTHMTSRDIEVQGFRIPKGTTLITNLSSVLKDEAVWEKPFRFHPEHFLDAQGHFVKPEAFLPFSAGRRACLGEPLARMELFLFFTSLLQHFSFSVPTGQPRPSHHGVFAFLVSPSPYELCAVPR
Summary of the method: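 Recombinant human P450 bactosomes (0.1 mg/mL) in 50 mM phosphate, pH 7.4. Test compound at 0.1-10 μM, preincubated 10 min at 37 °C with fluorogenic substrate: ethoxyresorufin 0.5 μM (1A2), FCA 50 μM (2C9), BMC 10 μM (2C19), MMC 10 μM (2D6).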

Chain of Sodium-dependent noradrenaline transporter (P23975 whole entry): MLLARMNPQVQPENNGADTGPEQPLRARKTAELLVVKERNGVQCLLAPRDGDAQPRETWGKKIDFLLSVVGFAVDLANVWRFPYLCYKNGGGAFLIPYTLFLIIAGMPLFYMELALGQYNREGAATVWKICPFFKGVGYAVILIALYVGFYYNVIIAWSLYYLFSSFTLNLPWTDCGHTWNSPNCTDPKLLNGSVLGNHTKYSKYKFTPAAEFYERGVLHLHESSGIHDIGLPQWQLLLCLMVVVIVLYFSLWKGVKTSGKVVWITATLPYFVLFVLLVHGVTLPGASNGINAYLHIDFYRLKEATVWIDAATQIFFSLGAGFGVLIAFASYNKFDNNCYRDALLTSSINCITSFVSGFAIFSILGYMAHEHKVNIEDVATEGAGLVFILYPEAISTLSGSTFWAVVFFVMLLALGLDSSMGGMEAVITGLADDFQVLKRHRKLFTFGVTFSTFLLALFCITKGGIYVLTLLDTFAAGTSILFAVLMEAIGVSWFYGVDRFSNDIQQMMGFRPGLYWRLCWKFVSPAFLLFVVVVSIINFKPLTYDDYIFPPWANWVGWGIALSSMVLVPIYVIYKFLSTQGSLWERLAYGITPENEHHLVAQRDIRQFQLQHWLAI

Structure (SMILES) | Ki [1] [nM] | Ki [2] [nM] | Ki [3] [nM] | IC50 (Cytochrome P450 2D6) [nM] | pKi [3]
CC(C)OCC[C@]1(c2ccc(Cl)c(Cl)c2)[C@@H]2CNC[C@@H]21 | 1.58 | 0.316 | 6.31 | – | –
COCC[C@]1(c2ccc(Cl)c(Cl)c2)[C@@H]2CNC[C@@H]21 | 7.94 | 0.316 | 10 | – | –
CCOCC[C@]1(c2ccc(Cl)c(Cl)c2)[C@@H]2CNC[C@@H]21 | 7.94 | 0.501 | 15.8 | < 100 | –
FC(F)(F)COC[C@]1(c2ccc(Cl)c(Cl)c2)[C@@H]2CNC[C@@H]21 | 25.1 | 1 | 25.1 | 300 | –
Clc1ccc([C@@]2(CCOC3CCC3)[C@@H]3CNC[C@@H]32)cc1Cl | 3.98 | 0.2 | 6.31 | – | –
COCC[C@H]1[C@]2(C)CNC[C@]12c1ccc(Cl)c(Cl)c1 (racemic) | 3.16 | 0.794 | 63.1 | – | –
OC[C@@H]1[C@@H]2CNC[C@]12c1ccc(Cl)c(Cl)c1 (racemic) | 182 | 51.3 | 479 | – | –
Cc1cnc([C@H]2[C@@H]3CNC[C@@]32c2ccc(Cl)c(Cl)c2)o1 (racemic) | 20 | 15.8 | 126 | – | –
CCC(C)OCC[C@]1(c2ccc(Cl)c(Cl)c2)[C@@H]2CNC[C@@H]21 (mixture of isomers) | 3.98 | 0.316 | 5.01 | – | –
CCOCC[C@H]1[C@@H]2CNC[C@]12c1ccc(Cl)c(Cl)c1 (racemic) | 3.98 | 0.794 | 79.4 | – | –
OCC[C@H]1[C@@H]2CNC[C@]12c1ccc(Cl)c(Cl)c1 (racemic) | 7.94 | 2.51 | 79.4 | – | –
CCC(C)OC[C@]1(c2ccc(Cl)c(Cl)c2)[C@@H]2CNC[C@@H]21 (mixture of isomers) | 2 | 0.251 | 7.94 | – | –
Fc1ccc(OC[C@H]2[C@@H]3CNC[C@@]32c2ccc(Cl)c(Cl)c2)cc1 (racemic) | 39.8 | 1.26 | 79.4 | – | –
CCC[C@H]1[C@@H]2CNC[C@]12c1ccc(Cl)c(Cl)c1 (racemic) | 2 | 1 | 25.1 | – | –
COC[C@@H]1[C@@H]2CNC[C@]12c1ccc(Cl)c(Cl)c1 (racemic) | 1290 | 72.4 | 661 | – | –
Clc1ccc([C@]23CNC[C@H]2[C@@H]3COC2CCCCC2)cc1Cl (racemic) | 2 | 1 | 20 | – | –
OC[C@H]1[C@@H]2CNC[C@]12c1ccc(Cl)c(Cl)c1 (racemic) | 28.8 | 15.5 | 457 | – | –
Clc1ccc([C@]23CNC[C@H]2[C@H]3COCC2CC2)cc1Cl (racemic) | 126 | 31.6 | 501 | – | –
CN(C)C[C@H]1[C@@H]2CNC[C@@]21c1ccc(Cl)c(Cl)c1 (racemic) | 31.6 | 3.98 | 631 | – | –
COCC[C@H]1[C@@]2(c3ccc(Cl)c(Cl)c3)CNC[C@]12C (relative stereo) | 1000 | 31.6 | 126 | – | –
Clc1ccc([C@]23CNC[C@H]2[C@@H]3COC2CCCC2)cc1Cl (relative stereo) | 0.158 | 0.251 | 2.51 | – | –
CSC[C@H]1[C@@H]2CNC[C@@]21c1ccc(Cl)c(Cl)c1 (relative stereo) | 1.58 | 0.398 | 39.8 | – | –

Structure (SMILES) | Ki [1] [nM] | Ki [2] [nM] | Ki [3] [nM] | IC50 (Cytochrome P450 2D6) [nM] | pKi [3]
Clc1ccc([C@]23CNC[C@H]2[C@@H]3COCC2CC2)cc1Cl (relative stereo) | 15.8 | 5.01 | 200 | – | –
CCCOC[C@H]1[C@@H]2CNC[C@@]21c1ccc(Cl)c(Cl)c1 (relative stereo) | 31.6 | 9.55 | 251 | – | –
CC(C)OC[C@H]1[C@@H]2CNC[C@@]21c1ccc(Cl)c(Cl)c1 (relative stereo) | 200 | 39.8 | 251 | – | –
CCOC[C@H]1[C@@H]2CN(C)C[C@]12c1ccc(Cl)c(Cl)c1 (relative stereo) | 15.8 | 1.26 | 39.8 | – | –
Clc1ccc([C@]23CNC[C@H]2[C@@H]3COC2CCC2)cc1Cl (relative stereo) | 0.501 | 0.316 | 3.98 | – | –
COC[C@H]1[C@@H]2CNC[C@@]21c1ccc2ccccc2c1 (relative stereo) | 316 | 12.6 | 398 | – | –
Clc1ccc([C@@]23CNC[C@@H]2[C@H]3COC2CCC2)cc1Cl (stereo in doubt) | 158 | 25.1 | 251 | – | –
COC[C@H]1[C@@H]2CNC[C@@]21c1ccc(Cl)c(Cl)c1 (stereo in doubt) | 3.16 | 1.51 | 110 | – | –
Clc1ccc([C@]23CNC[C@H]2[C@@H]3COC2CCCC2)cc1Cl (stereo in doubt) | 0.794 | 0.501 | 6.31 | – | –
Clc1ccc([C@@]23CNC[C@@H]2[C@H]3COC2CCCC2)cc1Cl (stereo in doubt) | 12.6 | 7.94 | 100 | – | –
Cc1csc(C[C@H]2[C@@H]3CNC[C@@]32c2ccc(Cl)c(Cl)c2)n1 (stereo in doubt) | 0.316 | 0.2 | – | – | 7.7
CCCOC[C@@H]1[C@H]2CNC[C@]21c1ccc(Cl)c(Cl)c1 (stereo in doubt) | 0.631 | 0.251 | 12.6 | – | –
CSC[C@H]1[C@@H]2CNC[C@@]21c1ccc(Cl)c(Cl)c1 (stereo in doubt) | 5.01 | 0.794 | 79.4 | – | –
CSC[C@@H]1[C@H]2CNC[C@]21c1ccc(Cl)c(Cl)c1 (stereo in doubt) | 316 | 25.1 | 63.1 | – | –
COC[C@@H]1[C@H]2CNC[C@]21c1ccc(Cl)c(Cl)c1 (stereo in doubt) | 224 | 25.7 | 513 | – | –
Clc1ccc([C@]23CNC[C@H]2[C@@H]3COCC2CC2)cc1Cl (stereo in doubt) | 1.95 | 0.955 | 25.1 | – | –
CCCOC[C@H]1[C@@H]2CNC[C@@]21c1ccc(Cl)c(Cl)c1 (stereo in doubt) | 0.501 | 0.501 | 20 | – | –
CC(C)OC[C@H]1[C@@H]2CNC[C@@]21c1ccc(Cl)c(Cl)c1 (stereo in doubt) | 0.398 | 0.2 | 7.94 | – | –
Cc1csc(C[C@@H]2[C@H]3CNC[C@]32c2ccc(Cl)c(Cl)c2)n1 (stereo in doubt) | 79.4 | 15.8 | 50.1 | – | –
Clc1ccc([C@]23CNC[C@H]2[C@@H]3COC2CCC2)cc1Cl (stereo in doubt) | 1.26 | 0.631 | 12.6 | – | –
COC[C@H]1[C@@H]2CNC[C@@]21c1ccc2ccccc2c1 (stereo in doubt) | 1 | 0.158 | 50.1 | – | –
